A selection: hits, their analogues and other compounds. The true share with any hit is near 2.3%.
MT stabilizer: microtubule stabilizers in HeLa cells | HeLa tubulin immunostaining HCS, 24 h; share of cells brighter than vehicle mean+2SD | % tubulin-high responders, % at 10 µM | 0.83% of 200,000 active;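 active = plate Z-score above 3 for both tubulin-high and condensed-nucleus cell shares, with cell loss under 80%, at 10 µM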;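 note: anti alpha tubulin signal scored within the nucleus-defined area of each cell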
b-catenin transl: beta-catenin nuclear translocation modulation. 0.3% of 190,000 active. nuclear translocation activity, % at 5 µM. AID 1665. HeLa beta-catenin nuclear translocation, immunofluorescence imaging;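 active = nuclear translocation activity above 50% at 5 µM, with a well cell count of 50 or more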;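 note: per-cell ratio of nuclear to cytoplasmic median beta-catenin stain intensity; plate controls were DMSO negative control for no effect and GSK-3 inhibitor IX positive control for full effect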
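Test system: human HeLa cell line; Doses: 5 µM primary, 0.02–20 µM confirmation; Incubation: 24 h compound exposure, 37°C; Detection: beta-catenin immunofluorescence imaging with DAPI; Read-out: beta-catenin nuclear/cytoplasmic ratio, % activation.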
Autophagy HCS: autophagy modulation, high-content screen | MEF GFP-LC3 puncta imaging; test concentration mostly 10 µM | calls only at 10 µM (by protocol) | 0.98% of 190,000 active;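 active = percentage of spot-positive cells more than 3 SD above its plate mean, without a fluorescence outlier flag or 80% toxicity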;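 note: spot-positive cell cutoff set from DMSO-treated cells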
Dynein cargo inh: blocks dynein driven cargo transport along microtubules; 3617.4 mouse cells, GR-EGFP nuclear translocation imaging; test concentration mostly 20 µM; stimulated with dexamethasone, 1 µM; stronger effect = lower value; z-score, hits read low; 0.47% of 220,000 active;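 active = plate z-score of nuclear minus cytoplasmic receptor signal below a set negative limit, without overly bright fluorescence or cell loss, cut at about -3.5 in these data, passing the limit was not always enough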;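 note: z-score of nuclear minus cytoplasmic ring GR-EGFP intensity difference per well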
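Buffer or medium: Induction medium lacking tetracycline, stripped serum | Also added: Dexamethasone agonist, 1.0 µM final, for 30 min | Timing: 48 h induction, 1 h compound, 30 min dex at 37 °C | Detection: Formaldehyde fixation, Hoechst nuclear stain, 10x automated fluorescence imaging | Measure: Nuclear versus cytoplasmic GR-EGFP signal, averaged per well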
Ins promoter up: MIN6 insulin promoter up-regulation; MIN6 insulin promoter-GFP reporter, high-content imaging; stronger effect = higher value; z-score at 5 µM; 0.3% of 190,000 active; AID 1625;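 active = z-score above 3 at 5 µM with at least 500 cells counted in the well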
Numbers without * were called inactive.

For Cc1cc(NC(=S)NC(=O)c2ccccc2)ccc1-c1cc2ccccc2oc1=O the results were MT stabilizer 15*, b-catenin transl 0, Autophagy HCS inactive, Dynein cargo inh 0.17 and Ins promoter up 0.21.
Screening CCc1ccc(CN(C)C(=O)CC2C(=O)NCCN2Cc2ccoc2)cc1 (centres undefined) returned MT stabilizer 2, b-catenin transl 0, Autophagy HCS inactive, Dynein cargo inh 0.73 and Ins promoter up -1.2.
N/C(=N\OC(=O)c1ccc2c(c1)OCO2)c1ccncc1 was read as b-catenin transl 0, Dynein cargo inh 1.1 and Ins promoter up -0.09.
CCOc1cc2[nH]c(=S)n(C3CC3)c(=O)c2cc1OCC was read as MT stabilizer 3, b-catenin transl -5, Autophagy HCS inactive, Dynein cargo inh -0.93 and Ins promoter up 0.28.
`COc1ccc(C(=O)c2ccc(OC)c(N)c2)cc1N` gave MT stabilizer 34*, Autophagy HCS active, Dynein cargo inh 1.1 and Ins promoter up 0.7.
For CCC(CC)NC(=O)Nc1cccc(C)c1C the results were MT stabilizer 2, b-catenin transl 2, Autophagy HCS inactive, Dynein cargo inh -0.51 and Ins promoter up 0.74.
`O=C1NC(c2ccc(Cl)cc2)Nc2ccccc21` (centres undefined) gave MT stabilizer 22*, b-catenin transl 1, Autophagy HCS inactive, Dynein cargo inh 3.7 and Ins promoter up -0.19.
For Cc1ccc(S(=O)(=O)NCCCNC(=O)N2CCOCC2)cc1 the results were MT stabilizer 4, b-catenin transl -1, Autophagy HCS active, Dynein cargo inh 1.6 and Ins promoter up -0.63.
Screening Cc1ccc(-c2ccc(=O)n(CC(=O)NCc3ccc(F)cc3)n2)cc1 returned MT stabilizer 3, b-catenin transl -2, Autophagy HCS inactive and Dynein cargo inh -0.64.
`Cc1cc(C)n2cc(CSc3ccccn3)nc2n1` gave MT stabilizer 3, b-catenin transl -6, Autophagy HCS active, Dynein cargo inh 1.2 and Ins promoter up 0.12.
For COc1cc(-c2nn3c(-c4ccccc4)nnc3s2)cc(OC)c1OC the results were MT stabilizer 2, b-catenin transl -3, Autophagy HCS active, Dynein cargo inh -0.49 and Ins promoter up -3.9.
Screening O=C(CCl)Nc1ccccc1Sc1ccccc1 returned MT stabilizer 3, Autophagy HCS inactive, Dynein cargo inh -0.63 and Ins promoter up 0.45.
`O=C(NCc1cccnc1)c1ccc(Br)s1` gave b-catenin transl 0, Dynein cargo inh 1.5 and Ins promoter up 0.2.
CC(=O)N1CCc2c(sc(NC(=O)c3ccc4c(c3)OCCO4)c2C#N)C1 was read as MT stabilizer 34*, b-catenin transl 57*, Autophagy HCS inactive, Dynein cargo inh -0.54 and Ins promoter up -0.06.
Screening COc1ccc(NC(=O)CCC(=O)c2cccs2)cc1S(=O)(=O)Nc1ccc(Cl)cc1 returned MT stabilizer 17*, b-catenin transl 20, Autophagy HCS inactive, Dynein cargo inh -0.47 and Ins promoter up -0.32.
O=C(NCc1cn2ccccc2n1)c1ccco1 was read as MT stabilizer 9, b-catenin transl -2, Autophagy HCS inactive, Dynein cargo inh 0.22 and Ins promoter up 3.7*.
`CCOC(=O)C1=C(c2ccccc2)O/C(=C(/C#N)C(F)(F)F)S1` gave MT stabilizer 9, b-catenin transl 41, Autophagy HCS active, Dynein cargo inh 0.62 and Ins promoter up -0.89.
`COc1ccc(OC)c(-c2c3cc(O)c(=O)cc-3oc3cc(O)c(O)cc23)c1` gave MT stabilizer 6, b-catenin transl 0, Autophagy HCS inactive, Dynein cargo inh 0.0054 and Ins promoter up -0.57.
Screening Cc1cccc(N2CCN(Cc3cn(C)nc3-c3ccccc3F)CC2)n1 returned MT stabilizer 34*, b-catenin transl 103*, Autophagy HCS inactive, Dynein cargo inh 0.3 and Ins promoter up 0.4.
Screening C=CCOc1ccc(C2C(C#N)=C(N)N(Nc3ccccc3)C3=C2C(=O)CCC3)cc1OC (centres undefined) returned MT stabilizer 40*, b-catenin transl 0, Autophagy HCS inactive, Dynein cargo inh 0.075 and Ins promoter up 0.56.
CO/N=C/C(=N\Nc1ccc(C)cc1)C(=O)c1ccc(OC)cc1 was read as MT stabilizer 53*, Autophagy HCS active, Dynein cargo inh 0.14 and Ins promoter up -1.7.
`Cc1ccc2nc3sc(-c4nnc(-c5ccccc5[N+](=O)[O-])o4)c(N)c3cc2c1` gave MT stabilizer 2, b-catenin transl 0, Autophagy HCS active, Dynein cargo inh 0.92 and Ins promoter up 0.34.
Cc1ccc([N+](=O)[O-])c(C(=O)N/N=C/c2cccnc2)c1 was read as b-catenin transl 0, Dynein cargo inh -0.46 and Ins promoter up 0.42.
CC(=O)c1cccc(NC(=O)Cn2nc(-c3ccc(Cl)cc3)ccc2=O)c1 was read as MT stabilizer 3, b-catenin transl 1, Autophagy HCS inactive, Dynein cargo inh -0.43 and Ins promoter up -0.48.
O=C(NCCO)C(=O)c1c(-c2ccccc2)cc2ccccn12 was read as MT stabilizer 3, b-catenin transl 1, Autophagy HCS inactive, Dynein cargo inh 0.72 and Ins promoter up 0.36.
CCOc1ccc(-c2nnc3n2N=C(c2ccc(OC)cc2)CS3)cc1 was read as MT stabilizer 5, b-catenin transl 1, Autophagy HCS inactive, Dynein cargo inh 0.7 and Ins promoter up 0.63.
CN1CCN(C2=C(Cl)C(=O)N(Cc3ccccc3)C2=O)CC1 was read as MT stabilizer 5, b-catenin transl 1, Autophagy HCS inactive, Dynein cargo inh -2.6 and Ins promoter up -0.61.
For COc1cc(/C=C2\N=C(c3ccccc3)NNC2=O)cc(OC)c1OC the results were b-catenin transl 65*, Dynein cargo inh 0.9 and Ins promoter up -0.47.
`O=C(O)c1ccccc1N/N=C/c1c(Sc2nnnn2-c2ccccc2)nc2ccccn2c1=O` gave b-catenin transl 1 and Dynein cargo inh 0.65.
For COc1ccc2c(c1)c1nc3ccccc3nc1n2CCn1c(=O)oc2ccccc21 the results were MT stabilizer 4, b-catenin transl 4, Autophagy HCS inactive, Dynein cargo inh -1 and Ins promoter up -0.66.
Cc1cc(C)n(C(=O)CCC2COc3ccccc3O2)n1 (centres undefined) was read as MT stabilizer 2, Autophagy HCS inactive, Dynein cargo inh -0.32 and Ins promoter up 3.5*.
Screening Cn1c(=O)cc(NCCc2ccccc2)[nH]c1=O returned MT stabilizer 26*, Autophagy HCS inactive, Dynein cargo inh -0.39 and Ins promoter up -0.23.
For C=CCn1c(SCc2nc3sc(C(=O)O)c(C)c3c(=O)[nH]2)nnc1-c1ccccc1 the results were MT stabilizer 3, b-catenin transl -2, Autophagy HCS active, Dynein cargo inh 1.9 and Ins promoter up 0.47.
